Experimental findings from ChEMBL document CHEMBL1124882, “Synthesis and evaluation of 1,2,2-tris(sulfonyl)hydrazines as antineoplastic and trypanocidal agents” (1990) are described below.

The subject of experiment [1] is L1210. Nature of the experiment: (§1) Percentage of mice survived after 60 days of treatment with the compound was determined. Details: concentration or dose not given beside the values. Type of experiment: functional, Mus musculus. The method, boiled down: (§2)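 Mice implanted ip with 10⁶ L1210 leukemia cells (also P388 leukemia and Sarcoma 180); drug given ip in DMSO (≤0.025 mL) once daily for 6 consecutive days from 24 h after implantation, or as single dose; groups of five; vehicle controls. %T/C = mean survival treated/control ×100, excluding 60-day survivors, which are reported separately; weight change from onset to end of therapy used as toxicity.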

In experiment [2] the test system is L1210. Nature of the experiment: Evaluated for average percent change in body weight from onset to termination of therapy against L1210 Leukemia cells in mice after 150 mg/kg dose administration. Type of experiment: functional, Mus musculus. The method, boiled down: (§3)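 Recipient mice each received 0.1 mL of suspension containing 10⁶ L1210 cells. The line was kept in RPMI 1640 with 10% FBS and was re-passaged i.p. in CD2F1 donor mice every 8 weeks. Drug was given i.p. in DMSO (≤0.025 mL) once daily for 6 consecutive days, starting 24 h after implantation. Groups held 5–10 mice, with vehicle controls. Value is average % body-weight change from onset to end of therapy.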

Experiment [3] relates to L1210. Nature of the experiment: Evaluated for average percent change in body weight from onset to termination of therapy against L1210 Leukemia cells in mice after 15 mg/kg dose administration. Type of experiment: functional, Mus musculus. In a few lines:
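Mice were implanted with 10⁶ L1210 cells in 0.1 mL, from a line kept in culture and passaged in CD2F1 donor mice. A single i.p. dose was given in DMSO (≤0.025 mL). Groups held 5–10 mice, with vehicle-treated tumor-bearing controls. Read-out is average percent body-weight change from onset to termination of therapy, used as the toxicity index.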

Experiment [4] concerns L1210. Nature of the experiment: Average survival time of treated group / control group x(100) was determined. Type of experiment: functional, Mus musculus. The method, boiled down: as §2
The subject of experiment [5] is L1210. Nature of the experiment: Evaluated for average percent change in body weight from onset to termination of therapy against L1210 Leukemia cells in mice after 100 mg/kg dose administration. The class given is functional, Mus musculus. In a few lines:
as §3

Experiment [6] is filed under the species Mus musculus. Nature of the experiment: Effect of aging of compound on the activity after 0 min. Type of experiment: functional. The method, boiled down: (§4)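 Compound, 1 M stock in DMSO, diluted 100 µL into 9.9 mL 200 mM potassium phosphate pH 7.6 at 37 °C; aliquots taken at timed intervals and injected ip (20 µL/g, effective initial dose 0.2 mmol/kg) into female CD-1 mice infected ip with 10⁶ T. rhodesiense Y Tat 1.1, 3 days post-infection; 3–4 mice/group; read-out days survived beyond vehicle controls.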

The species entered for experiment [7] is Mus musculus. Nature of the experiment: Effect of aging of compound on the activity after 100 min. The class given is functional. In a few lines: as §4
The species named for experiment [8] is Mus musculus. Nature of the experiment: Effect of aging of compound on the activity after 200 min. Type of experiment: functional. The method, boiled down:
as §4

Experiment [9] is filed under the species Mus musculus. Described as §1. Type of experiment: functional. In a few lines:
as §2

For experiment [10], the system named is L1210. Nature of the experiment: Evaluated for average percent change in body weight from onset to termination of therapy against L1210 Leukemia cells in mice after 200 mg/kg dose administration. The class given is functional, Mus musculus. The method, boiled down: as §3
For experiment [11], the system named is L1210. Nature of the experiment: Evaluated for average percent change in body weight from onset to termination of therapy against L1210 Leukemia cells in mice after 60 mg/kg dose administration. Type of experiment: functional, Mus musculus. In a few lines:
as §3

The test system of experiment [12] is L1210. Nature of the experiment: Evaluated for average percent change in body weight from onset to termination of therapy against L1210 Leukemia cells in mice after 40 mg/kg dose administration. Type of experiment: functional, Mus musculus. The method, boiled down:
as §3

Take `CS(=O)(=O)N(N(CCCl)S(=O)(=O)c1ccc(Br)cc1)S(C)(=O)=O`: in the experiment on L1210 [1], the Survival was 60%. Also, the Change in weight in the experiment on L1210 [2] worked out at 0.9%.

Take `CS(=O)(=O)NN(CCCl)S(C)(=O)=O` [VPN-4090CE]: the Survival in the experiment on L1210 [1] was found to be 40%. Also, the Change in weight in the experiment on L1210 [3] was -3.3%. Further, the T/C with L1210 [4] is given as 130%.

On to `CS(=O)(=O)N(CCBr)N(S(C)(=O)=O)S(C)(=O)=O`, for which the Survival in the experiment on L1210 [1] stood at 0%. Also, the Change in weight in the experiment on L1210 [2] is -2%.

In the experiment on L1210 [1], `CS(=O)(=O)OCCN(N(S(C)(=O)=O)S(C)(=O)=O)S(C)(=O)=O` had a Survival of 0%. Besides, the Change in weight with L1210 [5] is recorded as -4.2%.

In the case of `CN(N(S(C)(=O)=O)S(C)(=O)=O)S(C)(=O)=O`, the Change in weight in the experiment with L1210 [2] is -7.7%. Moreover, the “Mean increase in survival” value amounted to 6.3 days in the experiment listed under Mus musculus [6], 3.7 days in the experiment listed under Mus musculus [7] and 1.2 days in the experiment filed under Mus musculus [8]. In the experiment filed under Mus musculus [9], the Survival is listed as 0%.

As to `COc1ccc(S(=O)(=O)N(CCCl)N(S(C)(=O)=O)S(C)(=O)=O)cc1`, the Survival in the experiment with L1210 [1] is given as 100%. Further, in the experiment with L1210 [10], the Change in weight is 5.9%.

In the experiment on L1210 [1], `CS(=O)(=O)N(CCI)N(S(C)(=O)=O)S(C)(=O)=O` yielded a Survival of 0%. Further, the Change in weight in the experiment on L1210 [2] worked out at 8%. In the experiment with L1210 [4], this compound returned a T/C of 110%.

Regarding `CS(=O)(=O)N(CCCl)N(S(C)(=O)=O)S(C)(=O)=O`, the Change in weight in the experiment with L1210 [11] is recorded as -7.2%. In the experiment on L1210 [1], this compound came in with a Survival of 100%.

In the case of `CN(NS(C)(=O)=O)S(C)(=O)=O`, in the experiment on L1210 [12], the Change in weight is reported as -5.8%. Besides, in the experiment with L1210 [1], the Survival is 0%. The T/C with L1210 [4] is 180%.

With `CS(=O)(=O)N(N(CCCl)S(=O)(=O)c1ccccc1)S(C)(=O)=O`, the Survival in the experiment with L1210 [1] was 40%. Moreover, in the experiment with L1210 [2], the Change in weight is 0.5%.

`Cc1ccc(S(=O)(=O)N(CCCl)N(S(C)(=O)=O)S(C)(=O)=O)cc1` came in with a Survival with L1210 [1] of 60%. Also, the Change in weight in the experiment with L1210 [2] is -12%. The compound also gave a T/C in the experiment with L1210 [4] of 210%.

As to `CS(=O)(=O)N(N(CCCl)S(=O)(=O)c1ccc(Cl)cc1)S(C)(=O)=O`, in the experiment with L1210 [1], the Survival turned out to be 60%. The Change in weight in the experiment on L1210 [10] was -3.4%.

Usually T/C stands for the result in the treated group divided by that in the control group, in per cent.
